Assays:
[1] = Prodrug conversion in rat liver S9 fraction assessed as DH5FU metabolite formation at 1.6 mM incubated for 1 hr in presence of NADPH by 19F-NMR based analysis; format: ADME, subcellular; conditions: s9, 1 h, 1600 µM
How it was run: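 Compound added as 150 mM stock in DMSO-d₆, preincubated 5 min at 37 °C with enzyme mixture, then NADPH added (1 mM) and incubated 1 h at 37 °C, 600 rpm; controls without NADPH and without enzymes. Stopped with EtOAc, dried under N₂, redissolved in DMSO-d₆, DH5FU detected by ¹⁹F NMR vs authentic sample.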

BXPC-3 = experiment: Antiproliferative activity against human BxPC-3 cells assessed as reduction in cell viability measured after 5 days by PrestoBlue reagent based assay; format: functional; conditions: BXPC-3, 120 h
How it was run: (§1)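 Cells in 10% FBS, 2 mM L-glutamine media at 37 °C, 5% CO₂ (HCT116 in McCoy's 5A, BxPC-3 in RPMI). Seeded at 3000 (HCT116) or 2500 (BxPC-3) cells/well and grown 48 h. Medium then replaced with drug-containing medium, 0.1% DMSO, for 5 d. PrestoBlue 10% v/v added for 1 h, fluorescence read ex 540/em 590 nm. Normalised to DMSO-only wells; sigmoidal variable-slope fit; n = 3.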

HCT-116 [2] = experiment: Antiproliferative activity against human HCT-116 cells assessed as reduction in cell viability measured after 5 days by PrestoBlue reagent based assay; format: functional; conditions: HCT-116, 120 h; how it was run: as §1
HCT-116 [3] = experiment: Antiproliferative activity against human HCT-116 cells assessed as reduction in cell viability at 100 uM incubated for 5 days in presence of Pd-resins at 0.8 mg/ml by PrestoBlue dye based assay relative to control; format: functional; conditions: time 5 day
How it was run: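 HCT116 seeded at 750 cells/well and grown 48 h. Medium then replaced with fresh medium with or without Pd resins (20–160 μg per well; 0.2–1.4 mg/mL). Compound added as 5 μL of a 2 mM stock in 2% DMSO/medium, incubated 5 d. PrestoBlue fluorescence read; values normalised to untreated cells within each resin dilution.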

[4] = Metabolic stability in rat hepatocytes assessed as intrinsic clearance at 1 uM measured per 10^6 cells by LC-MS/MS analysis; format: ADME, cell-based, Hepatocyte; conditions: read-out: CLH
How it was run: (§2)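 Suspended hepatocytes (0.5 × 10⁶ cells/mL) in Williams E medium with 2 mM L-glutamine and 25 mM HEPES at 37 °C, compound added with 0.25% v/v DMSO after preincubation; aliquots quenched into methanol with internal standard at time points, centrifuged, supernatant analyzed by LC-MS/MS; two control compounds included.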

[5] = Metabolic stability in human hepatocytes assessed as half life at 1 uM by LC-MS/MS analysis; format: ADME, cell-based, Hepatocyte; how it was run: as §2
[6] = Apparent permeability across basolateral to apical side in human Caco-2 cells at 10 uM measured after 120 mins by LC-MS/MS analysis; format: ADME, cell-based
How it was run: (§3)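 Caco-2 cells (P40-60) seeded at 1 × 10⁵ cells/cm² on Transwells, used on day 20; rinsed and equilibrated 40 min in HBSS pH 7.4. Compound at 10 μM in HBSS, 1% v/v DMSO, added apically (A–B) or basolaterally (B–A); 120 min at 37 °C, 5% CO₂. Lucifer yellow monitored monolayer integrity; LC-MS/MS with eight-point calibration; recovery from C₀ and both compartments.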

[7] = Apparent permeability across basolateral to apical side in human Caco-2 cells assessed as drug recovery at 10 uM measured after 120 mins by LC-MS/MS analysis; format: ADME, cell-based; conditions: read-out: Drug recovery; how it was run: as §3
[8] = Plasma protein binding in human at 5 uM; format: ADME, cell-free; conditions: read-out: PPB (converted)
How it was run: (§4)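 Binding of compound at 5 μM measured in rat and human plasma, with compound recovery determined; n = 3.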

[9] = Plasma protein binding in human assessed as compound recovery at 5 uM; format: ADME, cell-free; conditions: read-out: Drug recovery; how it was run: as §4
[10] = Plasma protein binding in rat assessed as compound recovery at 5 uM; format: ADME, cell-free; conditions: read-out: Drug recovery; how it was run: as §4
Albumin = Albumin (Homo sapiens, UniProt P02768); experiment: Binding affinity to human plasma albumin; format: ADME, cell-free
[11] = Clearance in male Wistar Han rat at 1 mg/kg, iv administered as single dose measured upto 24 hrs; format: ADME, organism-based; conditions: in vivo
How it was run: (§5)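 Male jugular-vein-cannulated Wistar Han rats, 263–319 g, single dose. IV: 1 mg/kg as 2 mL/kg of 0.5 mg/mL in 5% DMSO/95% HPCD (20% w/v), not fasted. PO: 10 mg/kg as 5 mL/kg of 2 mg/mL suspension in 5% DMSO/95% tween 80/HPCD vehicle, fasted overnight. Serial cannula blood sampling 0.083/0.25–24 h (n = 3/route); parent quantified by QToF against calibration curve.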

[12] = Half life in male Wistar Han rat at 1 mg/kg, iv administered as single dose measured upto 24 hrs; format: ADME, organism-based; conditions: in vivo; how it was run: as §5
[13] = AUC (0 to infinity) in male Wistar Han rat at 1 mg/kg, iv administered as single dose measured upto 24 hrs; format: ADME, organism-based; parameters: time < 24 hrs, dose 1 mg/kg, route iv; conditions: in vivo; how it was run: as §5
[14] = Mean residence time in male Wistar Han rat at 10 mg/kg, po administered as single dose measured upto 24 hrs; format: ADME, organism-based; conditions: in vivo; how it was run: as §5
[15] = Oral bioavailability in Wistar Han rat at 10 mg/kg administered as single dose measured upto 24 hrs; format: ADME, organism-based; conditions: in vivo; how it was run: as §5
[16] = Cmax in male Wistar Han rat at 1000 mg/kg, po administered as single dose measured upto 24 hrs; format: ADME, organism-based; parameters: time < 24 hrs, dose 1000 mg/kg, route po; conditions: in vivo
How it was run: (§6)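 Single oral dose 1000 mg/kg in male and female rats, dosing volume 10 mL/kg (n = 6); animals observed 14 days with clinical checks, functional/neurobehavioral tests and body weight, necropsy on d15; exposure parameters from the toxicokinetic arm of this study.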

[17] = Cmax in female Wistar Han rat at 1000 mg/kg, po administered as single dose measured upto 24 hrs; format: ADME, organism-based; parameters: time < 24 hrs, dose 1000 mg/kg, route po; conditions: in vivo; how it was run: as §6
[18] = Tmax in female Wistar Han rat at 1000 mg/kg, po administered as single dose measured upto 24 hrs; format: ADME, organism-based; conditions: in vivo; how it was run: as §6
[19] = AUC (0 to t) in male Wistar Han rat at 1000 mg/kg, po administered as single dose measured upto 24 hrs; format: ADME, organism-based; parameters: dose 1000 mg/kg, time < 24 hrs, route po; conditions: in vivo; how it was run: as §6
[20] = AUC (0 to t) in female Wistar Han rat at 1000 mg/kg, po administered as single dose measured upto 24 hrs; format: ADME, organism-based; parameters: dose 1000 mg/kg, time < 24 hrs, route po; conditions: in vivo; how it was run: as §6
[21] = AUC (0 to infinity) in maleWistar Han rat at 1000 mg/kg, po administered as single dose measured upto 24 hrs; format: ADME, organism-based; parameters: time < 24 hrs, dose 1000 mg/kg, route po; conditions: male, Wistar Han, in vivo; how it was run: as §6
[22] = Toxicity in female Wistar Han rat assessed as mortality at 1000 mg/kg, po administered as single dose measured over 14 days; format: organism-based; conditions: in vivo, 336 h, time > 14 day
How it was run: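 Single oral dose of 1000 mg/kg at 10 mL/kg to male and female rats (n = 6), then 14 d observation. Morbidity and mortality checked twice daily. Clinical signs recorded predose, twice on dosing day, then daily. FOB on d1, d7 or d14. Body weight on d1, 2, 5, 8, 11 and 14. Gross necropsy on d15.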

[23] = Drug distribution in brain of BALB/c mouse xenografted with human HCT-116 cells at 75 to 150 mg/kg, po administered for 7 days; format: ADME, organism-based; conditions: in vivo, 168 h, dose 75-150 mg/kg, time 7 day

Albumin, sequence (P02768 whole entry): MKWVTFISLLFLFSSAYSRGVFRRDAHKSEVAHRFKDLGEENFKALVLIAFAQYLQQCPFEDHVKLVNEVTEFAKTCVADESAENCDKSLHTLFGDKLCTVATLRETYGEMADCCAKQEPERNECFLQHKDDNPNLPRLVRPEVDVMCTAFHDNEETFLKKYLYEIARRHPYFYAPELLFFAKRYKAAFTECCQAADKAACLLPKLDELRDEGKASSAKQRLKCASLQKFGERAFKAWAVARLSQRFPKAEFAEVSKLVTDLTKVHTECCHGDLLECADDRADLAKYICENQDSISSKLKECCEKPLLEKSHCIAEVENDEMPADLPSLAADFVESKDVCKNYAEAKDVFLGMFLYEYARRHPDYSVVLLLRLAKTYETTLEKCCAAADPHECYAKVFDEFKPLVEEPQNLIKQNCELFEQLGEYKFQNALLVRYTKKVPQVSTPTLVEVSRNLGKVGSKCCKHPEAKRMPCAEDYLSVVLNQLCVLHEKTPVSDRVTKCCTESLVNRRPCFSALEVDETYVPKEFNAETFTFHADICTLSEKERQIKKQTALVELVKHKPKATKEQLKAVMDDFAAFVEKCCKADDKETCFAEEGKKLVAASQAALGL

**Q.** What does the source list for C#CCOc1ncc(F)c(OCC#C)n1?
**A.** Drug metabolism [1]: Metabolite_Notdetected; EC50 (BXPC-3): > 100 µM; EC50 (HCT-116 [2]): > 100 µM; Activity (HCT-116 [3]): 7%; hepatocyte CLint at 1 µM [4]: 15.3 µL/min/1e6 cells; half-life at 1 µM [5]: 5.37 h; Papp B→A at 2 h, 10 µM [6]: 38.8 ×10⁻⁶ cm/s; recovery at 2 h, 10 µM [7]: 73.9%; fraction unbound at 5 µM [8]: 0.142; recovery at 5 µM [9]: 95.7%; recovery at 5 µM [10]: 94.8%; Activity (Albumin): 10%; clearance [11]: 52.1 mL/min/kg; half-life [12]: 0.497 h; AUC(0-inf) [13]: 0.33 µg·h/mL; MRT [14]: 1.86 h; F [15]: 187%; Cmax [16]: 84.7 µg/mL; Cmax [17]: 83.6 µg/mL; Tmax [18]: 4 h; AUC(0-t) at 24 h [19]: 1590 µg·h/mL; AUC(0-t) at 24 h [20]: 1210 µg·h/mL; AUC(0-inf) [21]: 2610 µg·h/mL; Activity [22]: Non-Toxic; Drug uptake [23]: Active

Source: ChEMBL document CHEMBL5154683, “A 5-FU Precursor Designed to Evade Anabolic and Catabolic Drug Pathways and Activated by Pd Chemistry In Vitro and In Vivo” (J Med Chem, 2022)
